Assay results taken from ChEMBL document CHEMBL3351625, “Ethyl 2-(benzylidene)-7-methyl-3-oxo-2,3-dihydro-5H-thiazolo[3,2-a]pyrimidine-6-carboxylate analogues as a new scaffold for protein kinase casein kinase 2 inhibitor” (Bioorg Med Chem, 2014).

Assays:
[1] = biological target: 5'-AMP-activated protein kinase catalytic subunit alpha-1 (Homo sapiens) (UniProt Q13131); assay: Inhibition of human AMPKalpha1 assessed as residual activity at 10 uM by KinaseProfiler assay
Procedure, shortened: (§1)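 Radioactive phosphorylation assays were run by an outsourced profiling service. Each of 31 human kinases was tested with inhibitor at 10 µM. Residual activity is expressed as a percentage of the mean activity in positive-control wells, which contained all reaction components except inhibitor plus DMSO as solvent control.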

[2] = biological target: 5'-AMP-activated protein kinase catalytic subunit alpha-2 (Homo sapiens) (UniProt P54646); assay: Inhibition of human AMPKalpha2 assessed as residual activity at 10 uM by KinaseProfiler assay; procedure, shortened: as §1
[3] = biological target: Tyrosine-protein kinase CSK (Homo sapiens) (UniProt P41240); assay: Inhibition of human CSK assessed as residual activity at 10 uM by KinaseProfiler assay; procedure, shortened: as §1
[4] = biological target: Tyrosine-protein kinase Fgr (Homo sapiens) (UniProt P09769); assay: Inhibition of human Fgr assessed as residual activity at 10 uM by KinaseProfiler assay; procedure, shortened: as §1
[5] = biological target: T1, Mitogen-activated protein kinase kinase kinase kinase 2 (Homo sapiens) (UniProt Q12851); assay: Inhibition of human GCK assessed as residual activity at 10 uM by KinaseProfiler assay; procedure, shortened: as §1
T1 sequence (whole entry): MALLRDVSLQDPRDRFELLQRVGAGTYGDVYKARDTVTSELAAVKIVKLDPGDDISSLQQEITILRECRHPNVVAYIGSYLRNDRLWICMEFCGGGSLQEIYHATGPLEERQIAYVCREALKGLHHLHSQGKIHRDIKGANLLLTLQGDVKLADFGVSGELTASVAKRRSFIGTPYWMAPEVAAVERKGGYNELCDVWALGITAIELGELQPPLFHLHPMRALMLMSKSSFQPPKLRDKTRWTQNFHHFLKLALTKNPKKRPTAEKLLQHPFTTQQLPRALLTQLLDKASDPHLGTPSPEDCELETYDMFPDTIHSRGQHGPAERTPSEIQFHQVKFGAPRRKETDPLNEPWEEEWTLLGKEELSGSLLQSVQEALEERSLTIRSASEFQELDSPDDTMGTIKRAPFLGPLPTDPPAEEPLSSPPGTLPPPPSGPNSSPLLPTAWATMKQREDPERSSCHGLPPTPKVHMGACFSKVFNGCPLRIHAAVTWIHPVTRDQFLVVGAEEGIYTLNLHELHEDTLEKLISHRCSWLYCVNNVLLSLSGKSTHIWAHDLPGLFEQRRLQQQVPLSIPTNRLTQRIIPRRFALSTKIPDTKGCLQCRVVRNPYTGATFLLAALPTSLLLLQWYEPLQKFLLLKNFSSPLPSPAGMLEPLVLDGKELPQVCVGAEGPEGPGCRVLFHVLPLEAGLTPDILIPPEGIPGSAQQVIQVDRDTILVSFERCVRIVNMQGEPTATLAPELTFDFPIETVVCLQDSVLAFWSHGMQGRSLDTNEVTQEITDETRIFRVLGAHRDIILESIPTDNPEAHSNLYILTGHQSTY

[6] = biological target: Glycogen synthase kinase-3 beta (Homo sapiens) (UniProt P49841); assay: Inhibition of human GSK3beta assessed as residual activity at 10 uM by KinaseProfiler assay; procedure, shortened: as §1
[7] = biological target: Mitogen-activated protein kinase 8 (Homo sapiens) (UniProt P45983); assay: Inhibition of human JNK1alpha1 assessed as residual activity at 10 uM by KinaseProfiler assay; procedure, shortened: as §1
[8] = biological target: MAP kinase-activated protein kinase 3 (Homo sapiens) (UniProt Q16644); assay: Inhibition of human MAPKAP-K3 assessed as residual activity at 10 uM by KinaseProfiler assay; procedure, shortened: as §1
[9] = biological target: T2, 3-phosphoinositide-dependent protein kinase 1 (Homo sapiens) (UniProt O15530); assay: Inhibition of human PDK1 assessed as residual activity at 10 uM by KinaseProfiler assay; procedure, shortened: as §1
T2 sequence (whole entry): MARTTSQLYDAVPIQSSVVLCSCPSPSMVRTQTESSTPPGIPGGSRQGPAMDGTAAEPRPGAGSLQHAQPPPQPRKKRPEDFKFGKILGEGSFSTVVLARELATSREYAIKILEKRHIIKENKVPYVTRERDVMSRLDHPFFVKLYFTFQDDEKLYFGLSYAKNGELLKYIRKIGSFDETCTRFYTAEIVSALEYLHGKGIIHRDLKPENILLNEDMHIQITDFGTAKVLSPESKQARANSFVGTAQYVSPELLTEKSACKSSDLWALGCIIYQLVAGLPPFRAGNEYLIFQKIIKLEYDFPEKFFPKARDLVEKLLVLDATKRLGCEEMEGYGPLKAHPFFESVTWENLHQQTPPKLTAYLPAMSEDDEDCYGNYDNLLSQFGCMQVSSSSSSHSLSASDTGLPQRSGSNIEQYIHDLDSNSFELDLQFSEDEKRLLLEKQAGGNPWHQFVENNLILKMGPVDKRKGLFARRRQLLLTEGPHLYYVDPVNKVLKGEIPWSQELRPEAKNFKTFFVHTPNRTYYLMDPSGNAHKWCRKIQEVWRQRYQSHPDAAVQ

[10] = species on record: Homo sapiens; assay: Inhibition of human PKA assessed as residual activity at 10 uM by KinaseProfiler assay; procedure, shortened: as §1
[11] = biological target: RAC-alpha serine/threonine-protein kinase (Homo sapiens) (UniProt P31749); assay: Inhibition of human PKBalpha assessed as residual activity at 10 uM by KinaseProfiler assay; procedure, shortened: as §1
[12] = biological target: Protein kinase C alpha type (Homo sapiens) (UniProt P17252); assay: Inhibition of human PKCalpha assessed as residual activity at 10 uM by KinaseProfiler assay; procedure, shortened: as §1
[13] = biological target: Rho-associated protein kinase 2 (Homo sapiens) (UniProt O75116); assay: Inhibition of human ROCK2 assessed as residual activity at 10 uM by KinaseProfiler assay; procedure, shortened: as §1
[14] = biological target: Mitogen-activated protein kinase 14 (Homo sapiens) (UniProt Q16539); assay: Inhibition of human SAPK2a assessed as residual activity at 10 uM by KinaseProfiler assay; procedure, shortened: as §1
[15] = biological target: T3, Mitogen-activated protein kinase 13 (Homo sapiens) (UniProt O15264); assay: Inhibition of human SAPK4 assessed as residual activity at 10 uM by KinaseProfiler assay; procedure, shortened: as §1
T3 sequence (whole entry): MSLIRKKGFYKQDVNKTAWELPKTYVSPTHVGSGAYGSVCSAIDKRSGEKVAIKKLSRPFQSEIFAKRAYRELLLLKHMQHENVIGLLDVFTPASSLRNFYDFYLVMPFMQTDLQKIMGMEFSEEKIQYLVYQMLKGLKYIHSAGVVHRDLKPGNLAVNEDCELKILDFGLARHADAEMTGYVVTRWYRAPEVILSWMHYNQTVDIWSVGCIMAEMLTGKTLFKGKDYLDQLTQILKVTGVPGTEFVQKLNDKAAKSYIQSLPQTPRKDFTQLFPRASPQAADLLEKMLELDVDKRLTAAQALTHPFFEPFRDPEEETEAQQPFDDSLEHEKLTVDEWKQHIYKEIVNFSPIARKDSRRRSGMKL

[16] = biological target: Tyrosine-protein kinase SYK (Homo sapiens) (UniProt P43405); assay: Inhibition of human Syk assessed as residual activity at 10 uM by KinaseProfiler assay; procedure, shortened: as §1

Sequence of Glycogen synthase kinase-3 beta (Homo sapiens) (P49841 whole entry, looked up): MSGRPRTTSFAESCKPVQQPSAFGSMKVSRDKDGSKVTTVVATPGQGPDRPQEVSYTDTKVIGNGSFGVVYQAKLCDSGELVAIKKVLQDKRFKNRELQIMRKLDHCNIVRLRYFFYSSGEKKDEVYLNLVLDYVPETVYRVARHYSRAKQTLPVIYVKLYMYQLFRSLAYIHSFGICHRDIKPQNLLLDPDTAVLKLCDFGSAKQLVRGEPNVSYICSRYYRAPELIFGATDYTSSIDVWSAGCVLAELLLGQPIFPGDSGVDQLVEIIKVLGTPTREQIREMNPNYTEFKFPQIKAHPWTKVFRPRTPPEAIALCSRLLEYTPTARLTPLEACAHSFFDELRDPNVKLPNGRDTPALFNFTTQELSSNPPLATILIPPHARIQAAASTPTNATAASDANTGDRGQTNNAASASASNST
Sequence of Mitogen-activated protein kinase 14 (Homo sapiens) (Q16539 whole entry): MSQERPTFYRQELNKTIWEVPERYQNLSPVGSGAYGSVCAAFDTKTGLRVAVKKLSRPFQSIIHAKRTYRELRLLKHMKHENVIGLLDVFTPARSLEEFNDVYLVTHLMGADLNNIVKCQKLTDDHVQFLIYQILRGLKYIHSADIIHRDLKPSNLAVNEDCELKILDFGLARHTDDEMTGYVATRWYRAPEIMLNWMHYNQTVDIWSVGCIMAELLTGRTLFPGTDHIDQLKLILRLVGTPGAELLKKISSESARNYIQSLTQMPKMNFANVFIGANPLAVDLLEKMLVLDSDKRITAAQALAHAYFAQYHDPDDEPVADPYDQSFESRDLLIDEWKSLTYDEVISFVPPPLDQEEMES
Sequence of Tyrosine-protein kinase Fgr (Homo sapiens) (P09769 2-529 limits assumed): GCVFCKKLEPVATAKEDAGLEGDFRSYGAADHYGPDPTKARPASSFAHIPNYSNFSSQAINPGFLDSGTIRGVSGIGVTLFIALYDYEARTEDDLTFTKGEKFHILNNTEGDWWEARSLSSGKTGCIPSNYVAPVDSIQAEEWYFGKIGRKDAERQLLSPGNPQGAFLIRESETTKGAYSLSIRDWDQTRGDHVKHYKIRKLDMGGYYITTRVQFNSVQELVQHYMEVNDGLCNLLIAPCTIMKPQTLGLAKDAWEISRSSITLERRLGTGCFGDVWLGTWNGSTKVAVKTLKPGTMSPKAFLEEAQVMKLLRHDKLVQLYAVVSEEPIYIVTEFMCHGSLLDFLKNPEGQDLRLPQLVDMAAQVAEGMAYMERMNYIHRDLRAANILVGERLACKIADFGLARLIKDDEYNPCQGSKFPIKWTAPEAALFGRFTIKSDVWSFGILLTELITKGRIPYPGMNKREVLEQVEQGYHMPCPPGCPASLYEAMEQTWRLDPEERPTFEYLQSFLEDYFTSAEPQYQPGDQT
Sequence of Tyrosine-protein kinase CSK (Homo sapiens) (P41240 2-450 limits assumed): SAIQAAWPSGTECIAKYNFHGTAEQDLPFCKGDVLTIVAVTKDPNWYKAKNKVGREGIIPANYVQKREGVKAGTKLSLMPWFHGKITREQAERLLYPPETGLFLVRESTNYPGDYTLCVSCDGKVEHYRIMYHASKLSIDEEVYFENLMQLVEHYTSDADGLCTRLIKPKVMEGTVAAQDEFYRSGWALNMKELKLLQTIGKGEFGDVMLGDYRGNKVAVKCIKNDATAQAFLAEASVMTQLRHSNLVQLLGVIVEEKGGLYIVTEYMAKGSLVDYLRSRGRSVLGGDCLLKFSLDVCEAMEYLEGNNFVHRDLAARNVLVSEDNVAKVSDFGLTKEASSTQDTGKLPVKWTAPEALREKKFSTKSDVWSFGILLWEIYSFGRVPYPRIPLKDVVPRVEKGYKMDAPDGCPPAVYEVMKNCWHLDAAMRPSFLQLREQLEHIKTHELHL
Sequence of 5'-AMP-activated protein kinase catalytic subunit alpha-1 (Homo sapiens) (Q13131 whole entry, looked up): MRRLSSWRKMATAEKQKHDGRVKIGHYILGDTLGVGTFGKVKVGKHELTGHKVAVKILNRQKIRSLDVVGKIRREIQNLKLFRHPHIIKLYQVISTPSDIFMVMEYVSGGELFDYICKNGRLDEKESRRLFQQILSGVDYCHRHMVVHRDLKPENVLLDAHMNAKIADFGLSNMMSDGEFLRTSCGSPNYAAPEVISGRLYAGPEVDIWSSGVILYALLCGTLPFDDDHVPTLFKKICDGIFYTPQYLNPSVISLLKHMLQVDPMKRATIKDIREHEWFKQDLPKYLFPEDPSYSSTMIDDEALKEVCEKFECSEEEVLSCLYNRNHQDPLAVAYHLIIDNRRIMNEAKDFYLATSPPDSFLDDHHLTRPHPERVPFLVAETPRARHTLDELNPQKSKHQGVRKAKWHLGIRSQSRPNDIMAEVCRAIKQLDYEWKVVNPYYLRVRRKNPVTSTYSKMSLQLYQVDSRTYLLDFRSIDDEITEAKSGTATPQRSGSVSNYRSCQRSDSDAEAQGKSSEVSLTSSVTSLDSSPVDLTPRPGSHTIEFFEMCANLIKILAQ
Sequence of MAP kinase-activated protein kinase 3 (Homo sapiens) (Q16644 whole entry, looked up): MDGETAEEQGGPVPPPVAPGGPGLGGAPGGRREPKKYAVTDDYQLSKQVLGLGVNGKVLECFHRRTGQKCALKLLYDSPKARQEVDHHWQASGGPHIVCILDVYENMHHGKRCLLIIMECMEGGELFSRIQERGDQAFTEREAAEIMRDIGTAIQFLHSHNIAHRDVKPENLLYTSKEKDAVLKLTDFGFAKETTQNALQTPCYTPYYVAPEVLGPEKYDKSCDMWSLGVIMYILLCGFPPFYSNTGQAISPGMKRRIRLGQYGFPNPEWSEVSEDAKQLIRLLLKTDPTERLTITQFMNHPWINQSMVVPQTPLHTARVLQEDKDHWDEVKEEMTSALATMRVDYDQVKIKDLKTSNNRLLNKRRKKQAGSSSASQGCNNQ
Sequence of Mitogen-activated protein kinase 8 (Homo sapiens) (P45983 whole entry): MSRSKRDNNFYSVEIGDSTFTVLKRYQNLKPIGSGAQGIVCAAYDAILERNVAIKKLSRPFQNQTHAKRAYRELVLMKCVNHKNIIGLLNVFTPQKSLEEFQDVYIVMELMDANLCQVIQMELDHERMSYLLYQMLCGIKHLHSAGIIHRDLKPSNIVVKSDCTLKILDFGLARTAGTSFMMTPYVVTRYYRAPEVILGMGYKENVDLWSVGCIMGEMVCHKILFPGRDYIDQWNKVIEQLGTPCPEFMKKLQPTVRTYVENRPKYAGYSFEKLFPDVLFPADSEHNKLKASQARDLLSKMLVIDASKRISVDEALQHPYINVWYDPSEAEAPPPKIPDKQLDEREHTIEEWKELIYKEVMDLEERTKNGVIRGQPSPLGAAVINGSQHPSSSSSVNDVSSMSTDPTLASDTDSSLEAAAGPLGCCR
Sequence of 5'-AMP-activated protein kinase catalytic subunit alpha-2 (Homo sapiens) (P54646 whole entry, looked up): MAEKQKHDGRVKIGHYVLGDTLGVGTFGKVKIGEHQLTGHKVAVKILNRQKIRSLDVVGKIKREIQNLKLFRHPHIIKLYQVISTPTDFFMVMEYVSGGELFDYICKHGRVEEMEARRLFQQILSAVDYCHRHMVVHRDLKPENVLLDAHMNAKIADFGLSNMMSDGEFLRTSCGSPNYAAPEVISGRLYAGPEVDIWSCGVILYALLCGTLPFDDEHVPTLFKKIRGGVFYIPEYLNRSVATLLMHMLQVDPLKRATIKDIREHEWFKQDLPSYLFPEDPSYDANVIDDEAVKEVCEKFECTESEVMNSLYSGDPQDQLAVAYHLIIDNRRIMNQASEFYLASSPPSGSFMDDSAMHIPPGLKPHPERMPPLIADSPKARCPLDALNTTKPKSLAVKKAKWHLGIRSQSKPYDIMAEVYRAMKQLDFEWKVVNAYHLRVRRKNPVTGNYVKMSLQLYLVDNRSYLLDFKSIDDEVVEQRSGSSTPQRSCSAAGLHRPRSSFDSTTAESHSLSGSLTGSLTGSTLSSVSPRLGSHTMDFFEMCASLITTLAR
Sequence of RAC-alpha serine/threonine-protein kinase (Homo sapiens) (P31749 whole entry): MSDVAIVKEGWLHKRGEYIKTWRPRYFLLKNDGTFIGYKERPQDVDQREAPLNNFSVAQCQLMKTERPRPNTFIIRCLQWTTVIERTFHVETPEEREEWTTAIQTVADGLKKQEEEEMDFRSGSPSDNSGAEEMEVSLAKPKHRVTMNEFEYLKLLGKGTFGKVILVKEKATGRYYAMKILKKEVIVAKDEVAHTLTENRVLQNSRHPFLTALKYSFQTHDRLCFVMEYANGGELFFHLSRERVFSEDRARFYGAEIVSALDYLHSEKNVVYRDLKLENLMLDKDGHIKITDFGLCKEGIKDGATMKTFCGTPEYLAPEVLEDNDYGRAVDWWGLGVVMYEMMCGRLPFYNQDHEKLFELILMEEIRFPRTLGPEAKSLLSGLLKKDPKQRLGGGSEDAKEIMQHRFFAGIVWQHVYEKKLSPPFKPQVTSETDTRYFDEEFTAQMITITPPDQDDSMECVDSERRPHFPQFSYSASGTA

Structure (SMILES)	Activity [1] [%]	Activity [2] [%]	Activity [3] [%]	Activity [4] [%]	Activity [5] [%]	Activity [6] [%]	Activity [7] [%]	Activity [8] [%]	Activity [9] [%]	Activity [10] [%]	Activity [11] [%]	Activity [12] [%]	Activity [13] [%]	Activity [14] [%]	Activity [15] [%]	Activity [16] [%]
Brc1c(Br)c(Br)c2[nH]nnc2c1Br	75	83	116	102	92	42	51	95	93	109	61	106	73	99	106	87
CCOC(=O)C1=C(C)N=c2s/c(=C\c3ccc(O)c(O)c3)c(=O)n2C1c1ccc(Cl)cc1 (stereo not drawn)	82	65	82	98	87	52	101	117	78	130	90	91	89	72	79	77
CCOC(=O)C1=C(C)N=c2s/c(=C\c3cc(O)c(O)c(O)c3)c(=O)n2C1c1ccc(Cl)cc1 (stereo not drawn)	64	48	54	75	87	51	92	122	69	92	50	91	108	59	76	28
